Shown are actives, neighbours in structure and some others; about 4.8% of the full set was active somewhere.
UPR CHOP act: apoptotic UPR (CHOP) activation; actives 0.34% (n = 330,000); CHO-CHOP luciferase reporter, luminescence; percent of tunicamycin response over DMSO baseline; AID 449763; activation, % at 10 µM;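 active = at 10 µM dose, activation of 40% or more, normalized to positive control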;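 note: 100% = tunicamycin at 10 µg/mL and 0% = DMSO alone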
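Assay system: CHO-CHOP cells, stable luciferase reporter of PERK-eIF2a-CHOP signalling / Buffer or medium: F12 plus 10% serum / Compound dosing: one dose, 10 µM in 0.5% DMSO / Times: 6 h compound treatment, 37 °C / Technique: luciferase luminescence / Read-out: % reporter activation, DMSO baseline versus tunicamycin full activation / Benchmarks: tunicamycin and DMSO controls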
SKKanGAS inh: SKKanGAS growth inhibition; S. pyogenes SKKanGAS, kanamycin growth, BacTiter-Glo, 6 h; inhibition, % at 7.5 µM; actives 1.3% (n = 300,000); AID 1662;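 active = mean replicate score, as percent of positive control median, at least 50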;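 note: strain carries kanamycin resistance gene driven by streptokinase promoter and grows in 40 µg/ml kanamycin; loss of luminescence reflects streptokinase promoter inhibition or plain growth inhibition; 0% = median of DMSO wells and 100% = positive control at its reference dose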
XBP1 UPR activ: activators of adaptive arm of unfolded protein response (XBP1). CHO-XBP1 luciferase reporter, IRE1-XBP1 UPR activation, luminescence; percent of tunicamycin response, DMSO as zero. actives 0.33% (n = 330,000). activation, % at 20 µM;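 active = versus positive control, 20 µM dose yields 30% or more activation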;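 note: 100% = tunicamycin at 10 µg/mL and 0% = DMSO only wells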
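incubation = overnight seeding at 37 °C, 6 h compound treatment at 37 °C | assay system = CHO-XBP1 cells stably carrying IRE1-XBP1-driven luciferase reporter | input = 1000 cells per well | detection = luciferase luminescence | dosing = single point, 20 µM final compound, 1% DMSO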
Beta cell apopt: beta cell apoptosis inhibition | AID 435005 | INS-1E cytokine-induced death, ATP luminescence, 48 h; percent of positive-control rescue, neutral wells zero | actives 0.8% (n = 300,000) | protection from apoptosis, % (concentration not given with the values);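 active = Every replicate reaches about 75%, or at least half do and their mean reaches it too, limit read from the data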;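 note: 0% = cytokine-treated negative control wells and 100% = positive control rescue; higher means more ATP so stronger rescue from cytokine killing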
CSC inhib: cancer stem cell inhibition. AID 2717. inhibition, % at 7.5 µM. actives 1.1% (n = 300,000). cancer stem cell-like cells viability, luminescence; in the data active = inhibition above about 75%; tested in HMLE shEcad cells
Mdm2-MdmX inh: inhibitors of human Mdm2/MdmX interaction; actives 3% (n = 330,000); O15151+Q00987; SaOS-2 split-luciferase Mdm2/MdmX complementation, luminescence; inhibition, % at 8 µM;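 active = inhibition of at least 50% at 8 µM in the primary screen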
Mdm2 MdmX conf: confirmation of human Mdm2/MdmX interaction inhibitors; Mdm2-MdmX binding, luminescent assay; actives 55% (n = 10,000); shares compounds with Mdm2-MdmX inh; inhibition, % at 8 µM; in the data active = inhibition above about 40%
Full FLuc ctr: counter-screen for Mdm2/MdmX inhibitors: full-length luciferase; shares compounds with Mdm2-MdmX inh; SaOS-2 full-length luciferase counterscreen, luminescence; inhibition, % at 8 µM; actives 77% (n = 6,200); AID 504607;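 active = mean inhibition at 8 µM reaching about 37%, which flags the compound as non-specific, limit read from the data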;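 note: p53-null SaOS-2 cells with luciferase driven by a doxycycline-inducible promoter; compound on cells about two nights before reading with doxycycline added after day one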
Starred values were filed as active, the others as inactive; · = no result given.

SMILES	UPR CHOP act	SKKanGAS inh	XBP1 UPR activ	Beta cell apopt	CSC inhib	Mdm2-MdmX inh	Mdm2 MdmX conf	others
Cc1nccc(-c2ccc(-n3cnc4ccccc43)cc2)n1	1	-5	1	-3	3	32	·
COc1ccc(/C=C2\SC(=S)N(CCC(=O)Nc3ccc(C(=O)O)cc3)C2=O)cc1	4	12	0	-2	-12	-4	·
Cc1ccc(S(=O)(=O)N2C(=O)/C(=C3\SC(=S)NC3=O)c3ccccc32)cc1	0	10	-1	5	40	51*	37	Full FLuc ctr=82*
COc1ccc2c(c1)-c1c(sn(-c3ccccc3)c1=S)C(C)(C)N2	0	29	2	0	-7	31	·
COc1ccc(/C=N/Nc2cc(C)nc3ccccc23)cc1	2	2	3	50	32	98*	57*	Full FLuc ctr=46*
Cc1ccc(N=Nc2cc(C)ccc2O)c(C)c1	4	5	0	1	3	-6	·
COc1ccccc1N1CCN(C(=O)C2CCN(C(=O)c3ccc(C(C)(C)C)cc3)CC2)CC1	2	0	-3	-2	-22	17	·
COC(=O)c1ccc(NC(=O)C(=O)c2cn(CC(=O)N3CCOCC3)c3ccccc23)cc1	5	-7	5	3	-6	55*	0
O=C(N/N=C/c1ccccc1O)C1CC(=O)N(c2ccc(Cl)cc2)C1 (stereo not drawn)	-1	23	-1	84*	1	76*	59*	Full FLuc ctr=37*
COc1ccccc1NS(=O)(=O)c1cc(NC(=O)c2cccs2)ccc1N1CCCC1	-1	9	0	38	5	-7	·
CC(=O)c1c(C)oc2ccc(N(C(C)=O)S(=O)(=O)c3ccc(F)cc3C)cc12	1	13	-4	8	1	28	·
COc1ccc2oc(C(=O)OCC(=O)Nc3cc(S(=O)(=O)N4CCOCC4)ccc3OC)c(C)c2c1	2	1	5	2	-11	42	·
Cc1cc(N/N=C/c2ccc(F)cc2)nc(NCc2ccccc2)n1	3	5	1	·	21	36	·
CC(C)c1cccc(C(C)C)c1NC(=O)c1ccc(OCC(=O)NCc2ccccc2)cc1	0	4	2	-4	-7	75*	60*	Full FLuc ctr=56*
CCCN(CC(=O)Nc1ccccc1C)C(=O)c1ccc(COc2ccccc2)cc1	-1	2	-6	8	0	-7	·
CCn1nc(C(=O)NNS(=O)(=O)c2ccc(C)cc2)c2ccccc2c1=O	0	·	-1	-1	-13	22	·
Cc1ccc2[nH]c(=O)c(CN(Cc3ccco3)S(=O)(=O)c3c(C)ccc4nsnc34)cc2c1	-1	5	-3	0	-16	55*	6
O=C(CCCSc1nc(-c2ccco2)cc(C(F)(F)F)n1)Nc1ccc2c(c1)OCO2	0	29	4	3	36	24	·
CCOc1ccc(C(=O)Nc2ccc(NC(=O)c3cccs3)cc2)cc1[N+](=O)[O-]	3	-7	10	-1	-5	54*	9
COc1ccc(/C=N/n2cnc3c([nH]c4ccc(F)cc43)c2=O)cc1CSc1ccccn1	13	9	17	53	-13	94*	28
NC(=S)N1OC[C@@H]2COc3ccc4ccccc4c3[C@@H]21	-6	6	-4	-6	21	69*	53*	Full FLuc ctr=46*
CC(C)n1cc(CN2CCC(C(=O)Nc3cccc(-c4cccc(Cl)c4)c3)CC2)cn1	2	-5	2	7	31	99*	47*	Full FLuc ctr=66*
COCCCNC(=S)Nc1cc2oc3ccccc3c2cc1OC	-2	-8	-2	-3	-4	55*	41*	Full FLuc ctr=90*
COc1ccccc1-c1cc(C(=O)N/N=C/c2ccc(C)s2)c2ccccc2n1	-1	15	-1	8	-11	71*	5
COc1ccc(OC)c(CN2CCN(C(=O)c3ccco3)CC2)c1	3	-3	-5	-7	1	8	·
SMILES	UPR CHOP act	SKKanGAS inh	XBP1 UPR activ	Beta cell apopt	CSC inhib	Mdm2-MdmX inh	Mdm2 MdmX conf	others
O=C(CCCN1C(=O)/C(=C\c2ccco2)SC1=S)Nc1ccc2ccccc2c1	-4	7	-2	-8	86*	60*	35	Full FLuc ctr=98*
O=C(Nc1cccc(S(=O)(=O)N2CCCCC2)c1)c1cc(=O)[nH]c2ccccc12	-1	·	0	-6	-9	8	·
COc1cc2c(cc1OC)C(c1ccc(Br)cc1)CC(=O)N2 (stereo not drawn)	1	1	-1	-1	-25	21	·
CC1(C)CC(=O)C2=C(C1)N1C(=C(C#N)C2c2ccc(Cl)cc2)N=C(N)c2ccccc21 (stereo not drawn)	0	24	0	-4	23	56*	0
C=CC[n+]1c(-c2ccc(C)cc2)csc1Nc1c(C)n(C)n(-c2ccccc2)c1=O	-1	16	-2	·	5	17	·
CCC(=O)N1c2ccccc2NC2=C(C(=O)CC(c3ccco3)C2)C1c1ccco1 (stereo not drawn)	2	6	-3	·	-9	5	·
CCCc1cc(=O)oc2cc(C)cc(OCC(=O)NCc3ccncc3)c12	1	8	-6	2	-18	14	·
Cc1ccc(C)c(Cn2c3ccccc3c3cnn(CC(=O)NCCCN4CCCCC4)c(=O)c32)c1	0	13	-1	8	-13	92*	48*	Full FLuc ctr=48*
COc1ccccc1N1CCN(C2CCN(C3CCC(c4ccccc4)CC3)CC2)CC1 (stereo not drawn)	2	-1	-2	-10	46	60*	29
COc1cc(C(=O)Nc2ccc3c(c2)ncn3C)cc(OC)c1OC	0	-1	3	32	54	55*	55*	Full FLuc ctr=58*
CN(c1ccccc1)S(=O)(=O)c1cccc(NC(=O)CSc2nccc(=O)[nH]2)c1	0	·	-3	4	-9	23	·
CCCCCCSc1ccc([C@H]2N[C@@](CC(C)C)(C(=O)OC)[C@H]3C(=O)N(C)C(=O)[C@@H]23)cc1OC	2	29	-1	7	38	56*	0
CC1(C)Cc2c(ccc3ccccc23)C(=O)N1	-1	-5	2	·	-12	52*	54*	Full FLuc ctr=55*

Source: PubChem BioAssay (several laboratories)
